# pIC50: −log10 of the molar value. Active and inactive are the calls of the source. The rule behind the calls is not given here.
# Tests used:
# MCF7 = test: Cytotoxicity against human MCF7 cells assessed as reduction in cell viability by sulforhodamine B assay; type: functional, cell-based
# Summary of the method: (§1)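 Cells were kept in RPMI-1640 with 10% FBS, 2 mM L-glutamine, 50 μM β-mercaptoethanol and penicillin/streptomycin, at 37 °C in 5% CO2. SRB assay used 100, 10, 1, 0.1 and 0.01 μM, each in triplicate. Percent inhibition was calculated against solvent control OD. IC50 came from Logit curve fitting and is the mean of three independent experiments.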
# HCT-116 [1] = test: Cytotoxicity against human HCT-116 cells assessed as reduction in cell viability by sulforhodamine B assay; type: functional, cell-based; summary of the method: as §1
# [2] = Cytotoxicity against human HO-8910 cells assessed as reduction in cell viability by sulforhodamine B assay; type: functional, cell-based; summary of the method: as §1
# HL-60 = test: Cytotoxicity against human HL-60 cells assessed as reduction in cell viability by sulforhodamine B assay; type: functional, cell-based; summary of the method: as §1
# Pyricularia oryzae = test: Antifungal activity against Pyricularia oryzae P-2B by measuring minimum morphological deformation concentration; type: functional; details: read-out: MEC
# HCT-116 [3] = test: Induction of apoptosis in human HCT-116 cells assessed as decrease in viable cells measured upto 2 times of IC50 concentration by annexin V staining based flow cytometry analysis; type: functional, cell-based
# Summary of the method: (§2)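 HCT-116 cells treated with vehicle or three compound concentrations, collected, and stained with Annexin V-FITC and propidium iodide in the dark at 4 °C. Flow cytometry quadrants: Q4 live, Q3 early apoptotic, Q2 late apoptotic, Q1 necrotic. n = 3; ANOVA vs vehicle.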
# HCT-116 [4] = test: Induction of apoptosis in human HCT-116 cells assessed as increase in necrotic cells measured upto 2 times of IC50 concentration by annexin V staining based flow cytometry analysis; type: functional, cell-based; summary of the method: as §2
# [5] = Inhibition of angiogenesis in human HMEC-1 cells assessed as tube formation by matrigel-based assay; type: functional, cell-based
# Summary of the method: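 HMEC-1 cells seeded onto solidified Matrigel and exposed to compound, then cultured. Total tube length measured and used to calculate IC50. Three independent experiments.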
# [6] = target: Platelet-derived growth factor receptor beta (Mus musculus, UniProt P05622); test: Inhibition of PDGFRbeta in mouse NIH/3T3 cells assessed as reduction of PDGF-BB-stimulated phosphorylation; type: cell-based
# Summary of the method: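 NIH/3T3 fibroblasts transfected to overexpress VEGFR-2 or PDGFR-β, starved 24 h, then given compound. Stimulation: VEGF 500 ng/mL for VEGFR-2 cells, PDGF-BB 150 ng/mL for PDGFR-β cells. Cells fixed in 4% paraformaldehyde and probed with PY-99 anti-phosphotyrosine, secondary IgG and HRP-avidin. OD 405 nm read after ABTS; IC50 from three independent experiments.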
# CCRF S-180 = test: Antitumor activity against mouse S-180 cells implanted in KM mouse assessed as tumor growth inhibition at 5 mg/kg, IG administered everyday for 7 days relative to control; type: functional; details: CCRF S-180, po, 168 h, time 7 day, read-out: TGI
# Summary of the method: (§3)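 S-180 or H22 cells, about 2.5 × 10⁶ per mouse, injected s.c. in the right axilla of wild-type KM mice. Randomized after 24 h and dosed intragastrically for 7 days; sacrificed 24 h after the last dose. TGI = (W_C − W_T)/W_C × 100% from average tumor weight. n = 8; one-way ANOVA vs vehicle.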
# H22 = test: Antitumor activity against mouse H22 cells implanted in KM mouse assessed as tumor growth inhibition at 5 mg/kg, IG administered everyday for 7 days relative to control; type: functional; details: H22, po, 168 h, time 7 day, read-out: TGI; summary of the method: as §3
# Bel-7402 [7] = test: Antitumor activity against human Bel-7402 cells implanted in BALB/c-nu mouse assessed as tumor growth inhibition at 5 mg/kg, IG administered everyday for 7 days relative to control; type: functional; details: Bel-7402, po, 168 h, time 7 day, read-out: TGI
# Bel-7402 [8] = test: Antitumor activity against human Bel-7402 cells implanted in BALB/c-nu mouse assessed as tumor growth inhibition at 50 mg/kg, IG administered everyday for 7 days relative to control; type: functional; details: Bel-7402, po, 168 h, time 7 day, read-out: TGI
# Bel-7402 [9] = test: Antitumor activity against human Bel-7402 cells implanted in BALB/c-nu mouse assessed as tumor growth inhibition at 500 mg/kg, IG administered everyday for 7 days relative to control; type: functional; details: Bel-7402, po, 168 h, time 7 day, read-out: TGI
# Mus musculus [10] = test: Immunomodulatory activity in cyclophosphamide-immunosuppressed KM mouse assessed as increase in carbon particle clearance index in at 50 to 500 mg/kg, IG once daily measured after 14 days; type: functional, organism-based; details: dose 50-500 mg/kg, time 14.0 day
# Summary of the method: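 KM mice dosed intragastrically once daily for 14 days at 5, 50 or 500 mg/kg; vehicle 0.5% CMC-Na. CTX 50 mg/kg i.p. on days 7, 9 and 11. 1 h after the last dose, 25% Indian ink given i.v. at 0.1 mL/10 g. Blood (20 µL) taken at 2 and 10 min, lysed in 2 mL water, OD 680 nm read. K and α calculated with body, liver and spleen weights. n = 8.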
# Mus musculus [11] = test: Immunomodulatory activity in cyclophosphamide-immunosuppressed KM mouse assessed as improved spleen index in at 50 to 500 mg/kg, IG once daily measured after 14 days; type: functional, organism-based; details: dose 50-500 mg/kg, time 14.0 day
# Summary of the method: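 KM mice dosed intragastrically at 5, 50 or 500 mg/kg; vehicle 0.5% CMC-Na. After five doses, immunized i.p. with 0.2 mL 20% rabbit erythrocytes, and dosing continued for 8 days. CTX 30 mg/kg i.p. on days 2, 4 and 6 after immunization. 1 h after the last dose, spleen and thymus weighed; index in g/kg. n = 8.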
# Chain of Platelet-derived growth factor receptor beta (P05622 whole entry): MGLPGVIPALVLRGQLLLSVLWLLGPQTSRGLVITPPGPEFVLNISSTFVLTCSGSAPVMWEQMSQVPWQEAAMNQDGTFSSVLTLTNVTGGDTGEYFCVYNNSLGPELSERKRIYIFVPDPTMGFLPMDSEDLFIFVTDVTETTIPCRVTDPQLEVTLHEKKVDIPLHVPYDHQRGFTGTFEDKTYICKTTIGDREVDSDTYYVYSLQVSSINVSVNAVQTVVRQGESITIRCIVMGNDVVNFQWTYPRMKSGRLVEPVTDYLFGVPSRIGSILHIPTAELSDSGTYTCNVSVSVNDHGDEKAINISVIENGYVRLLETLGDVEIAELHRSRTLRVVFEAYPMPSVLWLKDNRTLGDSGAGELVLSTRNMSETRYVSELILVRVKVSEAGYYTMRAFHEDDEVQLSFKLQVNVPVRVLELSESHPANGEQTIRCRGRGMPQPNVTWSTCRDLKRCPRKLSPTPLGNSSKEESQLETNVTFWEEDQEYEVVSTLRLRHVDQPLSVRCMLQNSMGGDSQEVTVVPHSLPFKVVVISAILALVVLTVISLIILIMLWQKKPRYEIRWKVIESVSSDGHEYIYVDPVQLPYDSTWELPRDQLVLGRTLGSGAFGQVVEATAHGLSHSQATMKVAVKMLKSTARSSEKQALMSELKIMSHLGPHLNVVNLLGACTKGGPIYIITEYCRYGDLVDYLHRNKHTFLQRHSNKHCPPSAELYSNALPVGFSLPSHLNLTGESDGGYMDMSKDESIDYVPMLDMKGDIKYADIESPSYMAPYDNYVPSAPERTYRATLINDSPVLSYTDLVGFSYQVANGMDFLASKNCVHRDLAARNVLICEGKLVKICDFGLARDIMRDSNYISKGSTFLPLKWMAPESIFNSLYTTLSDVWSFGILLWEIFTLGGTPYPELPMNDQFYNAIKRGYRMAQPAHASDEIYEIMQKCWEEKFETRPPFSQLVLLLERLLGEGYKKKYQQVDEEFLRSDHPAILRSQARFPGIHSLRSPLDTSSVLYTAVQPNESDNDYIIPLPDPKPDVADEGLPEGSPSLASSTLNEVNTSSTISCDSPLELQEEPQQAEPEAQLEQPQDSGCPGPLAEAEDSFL
structure (smiles),measurement,setting,value
C=C(C)CCC[C@]1(C)OC(=O)[C@]23CC[C@@H]4C(=CCC5C(C)(C)[C@@H](O[C@@H]6OC[C@@H](OS(=O)(=O)[O-])[C@H](O)[C@H]6O[C@@H]6O[C@H](C)[C@@H](O[C@@H]7OC[C@@H](O)[C@H](O[C@@H]8O[C@H](CO)[C@@H](O)[C@H](OC)[C@H]8O)[C@H]7O)[C@H](O)[C@H]6O)CC[C@@]54C)[C@]2(C)C[C@H](OC(C)=O)[C@@H]31.[Na+] (stereo partly specified),pIC50,MCF7,5.69
same,pIC50,HCT-116 [1],5.87
same,pIC50,[2],5.71
same,pIC50,HL-60,6.22
same,minimal effective concentration,Pyricularia oryzae,≤ 16 µg/mL
same,Activity,HCT-116 [3],inactive
same,Activity,HCT-116 [4],Active
same,pIC50,[5],7.22
same,pIC50,[6],5.32
same,inhibition in vivo at 5 mg/kg,CCRF S-180,44.2%
same,inhibition in vivo at 5 mg/kg,H22,40.1%
same,inhibition in vivo at 5 mg/kg,Bel-7402 [7],50.1%
same,inhibition in vivo at 50 mg/kg,Bel-7402 [8],58.2%
same,inhibition in vivo at 500 mg/kg,Bel-7402 [9],58.6%
same,Activity,Mus musculus [10],Active
same,Activity,Mus musculus [11],Active
